Laboratory results published in ChEMBL document CHEMBL2434878, “Synthesis and antimycobacterial activity of analogues of the bioactive natural products sampangine and cleistopholine” (Eur J Med Chem, 2013).

System: Mycobacterium tuberculosis variant bovis
Assay: Antimicrobial activity against Mycobacterium bovis AN5 expressing luciferase reporter gene assessed as growth inhibition after 6 days by luminometry
Type: functional
Details: AN5, 144 h
How it was run: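 Other mycobacteria (M. avium ssp. avium ATCC 15769, ssp. paratuberculosis ATCC 19698, M. bovis AN5) were grown in 7H9 with 10% OADC and 0.2% glycerol; M. bovis had 0.05% Tween 80 in place of glycerol, and paratuberculosis had mycobactin J (2 mg/ml); all were grown at 39 °C. Serial dilutions were tested by the luciferase luminometry assay and the 50% growth-reduction concentration was read.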

SMILES | GI50 [µM]
O=C1c2ccccc2C(=O)c2c(O)cc(-c3ccccc3)cc21 | 0.8
COc1ccc(-c2cc(O)c3c(c2)C(=O)c2ccccc2C3=O)cc1 | 0.38
CN(C)/C=C/c1nc(-c2ccccc2)cc2c1C(=O)c1ccccc1C2=O | 0.64
COc1ccc(-c2cc3c(c(/C=C/N(C)C)n2)C(=O)c2ccccc2C3=O)cc1 | 0.47
CN(C)/C=C/c1nc(-c2ccc(F)cc2)cc2c1C(=O)c1ccccc1C2=O | 0.48
CN(C)/C=C/c1nc(-c2ccc(Cl)cc2)cc2c1C(=O)c1ccccc1C2=O | 0.49
Cc1ccc(-c2cc3c(c(/C=C/N(C)C)n2)C(=O)c2ccccc2C3=O)cc1 | 0.58
O=C1c2ccccc2-c2nccc3nc(-c4ccccc4)cc1c23 | 0.67
COc1ccc(-c2cc3c4c(nccc4n2)-c2ccccc2C3=O)cc1 | 0.52
O=C1c2ccccc2-c2nccc3nc(-c4ccc(F)cc4)cc1c23 | 0.67
